The target of test [1] is T1, Sphingosine kinase 1 (Homo sapiens, UniProt Q9NYA1). Nature of the test: Competitive inhibition of recombinant sphingosine kinase 1 using D-erythro-sphingosine as substrate by Lineweaver-Burke plot analysis. In a few lines:
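Recombinant His6X-tagged SphK1, affinity purified from HEK293 overexpression, assayed with varying D-erythro-sphingosine concentrations, with inhibitor absent or at 10 and 17 µM. Sph delivered in SKAAB buffer without BSA conjugation or Triton X-100 micelles. DMSO ≤5% of reaction. Ki and mechanism from linear regression.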

For test [2], the system named is MCF7. The test is described as follows: Cytotoxicity against human MCF7 cells after 48 hrs by sulforhodamine B assay. In kind it is functional, cell-based. The note with it: MCF7, 48 h.
Test [3] has as its target T1, Sphingosine kinase 1. Nature of the test: Inhibition of His6x-tagged recombinant sphingosine kinase 1 expressed in HEK293 cells at 10.7 uM. In kind it is cell-based. In a few lines: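 Affinity-purified His6X-tagged SphK1, recombinantly overexpressed in HEK293 cells. Substrate was 25 µM D-erythro-sphingosine in SKAAB buffer, without BSA conjugation or Triton X-100 micelles. Compounds screened at 10.7 µM, with DMSO controls at ≤5% of reaction volume. Reported as % inhibition, averages of two separate experiments.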

The test system of a further test is NCI-H460. The test is described as follows: Cytotoxicity against human H460 cells after 48 hrs by sulforhodamine B assay. The class given is functional, cell-based. The note with it: NCI-H460, 48 h.
Test [4] has as its target T1, Sphingosine kinase 1. The test is described as follows: Non-competitive inhibition of recombinant sphingosine kinase 1 using ATP as substrate by Lineweaver-Burke plot analysis.
Test [5] addresses T2, Sphingosine kinase 2 (Homo sapiens) (UniProt Q9NRA0).
T2 sequence (whole entry): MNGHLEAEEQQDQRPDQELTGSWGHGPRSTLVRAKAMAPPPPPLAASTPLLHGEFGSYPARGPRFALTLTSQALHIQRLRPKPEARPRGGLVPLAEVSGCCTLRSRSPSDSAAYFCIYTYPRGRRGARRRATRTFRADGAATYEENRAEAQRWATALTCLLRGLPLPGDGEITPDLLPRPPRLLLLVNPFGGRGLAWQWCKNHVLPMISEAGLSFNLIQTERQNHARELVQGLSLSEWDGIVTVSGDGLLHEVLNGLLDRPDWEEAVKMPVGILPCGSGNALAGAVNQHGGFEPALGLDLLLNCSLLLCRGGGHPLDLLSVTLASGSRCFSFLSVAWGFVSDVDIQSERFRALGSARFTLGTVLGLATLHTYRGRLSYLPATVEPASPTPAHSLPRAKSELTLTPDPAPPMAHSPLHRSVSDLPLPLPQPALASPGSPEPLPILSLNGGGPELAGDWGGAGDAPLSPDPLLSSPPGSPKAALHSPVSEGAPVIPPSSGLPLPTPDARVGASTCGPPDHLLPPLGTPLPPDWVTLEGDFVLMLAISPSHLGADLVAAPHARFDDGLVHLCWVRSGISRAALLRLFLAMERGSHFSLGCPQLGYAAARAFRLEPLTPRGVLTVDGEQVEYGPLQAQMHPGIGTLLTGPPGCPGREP
The test is described as follows: Inhibition of sphingosine kinase 2 up to 25 uM. In short, it runs like this:
(§1)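 SphK2 activity assay in SKAAB buffer supplemented with 1 M KCl. Substrate was D-erythro-sphingosine delivered without BSA or Triton X-100. DMSO ≤5% of reaction volume.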

Another test relates to BXPC-3. Nature of the test: Cytotoxicity against human BxPC3 cells after 48 hrs by sulforhodamine B assay. In kind it is functional, cell-based. To be noted: BXPC-3, 48 h.
A further test has as its system NCI-H226. Nature of the test: Cytotoxicity against human NCI-H226 cells after 48 hrs by sulforhodamine B assay. In kind it is functional, cell-based. To be noted: NCI-H226, 48 h.
Test [6] concerns HL-60. Nature of the test: Cytotoxicity against VCR-resistance human HL60 cells after 48 hrs by sulforhodamine B assay. The class given is functional, cell-based. To be noted: HL-60, 48 h.
Test [7] has as its system MCF7. Nature of the test: Cytotoxicity against human tamoxifen-resistant MCF7 cells after 48 hrs by sulforhodamine B assay. In kind it is functional, cell-based. The note with it: MCF7, 48 h.
The subject of another test is A549. Nature of the test: Ratio of compound cytotoxicity at 1 uM to SKI-I cytotoxicity for human A549 cells.
Test [8] can be described thus: Cytotoxicity against human Kusami-3 cells after 48 hrs by sulforhodamine B assay. The class given is functional, cell-based. To be noted: Kusami-3, 48 h.
The test system of the next test is SH-SY5Y. Nature of the test: Cytotoxicity against human SH-SY5Y cells after 48 hrs by sulforhodamine B assay. The class given is functional, cell-based.
A further test relates to MIA PaCa-2. Nature of the test: Cytotoxicity against human MIAPaCa2 cells after 48 hrs by sulforhodamine B assay. The class given is functional, cell-based. To be noted: MIA PaCa-2, 48 h.
Test [9] in a line: Cytotoxicity against human NCI/ADR cells after 48 hrs by sulforhodamine B assay. The class given is functional, cell-based. To be noted: NCI/ADR-RES.
Another test has as its system U-251. Nature of the test: Cytotoxicity against human U251 cells after 48 hrs by sulforhodamine B assay. In kind it is functional, cell-based. The note with it: U-251, 48 h.
Test [10] in a line: Cytotoxicity against human U87MG cells after 48 hrs by sulforhodamine B assay. The class given is functional, cell-based, U-87MG ATCC. To be noted: U-87 MG.
In test [11] the target is T1, Sphingosine kinase 1. The test is described as follows: Inhibition of sphingosine kinase 1 in human A549 cells assessed as reduction in sphingosine-1-phosphate cellular level at 1 uM after 48 hrs by thin layer chromatography relative to control. In kind it is cell-based. In a few lines:
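A549 cells treated with 1 µM compound for 48 h. SphK activity assays were run on whole-cell lysates, lipids were separated by thin layer chromatography, and S1P was compared with DMSO-treated controls.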

Test [12] relates to HL-60. Nature of the test: Cytotoxicity against human HL60 cells after 48 hrs by sulforhodamine B assay. In kind it is functional, cell-based. The note with it: HL-60, 48 h.
The nature of test [13]: Cytotoxicity against human KG1a cells after 48 hrs by sulforhodamine B assay. The class given is functional, cell-based. To be noted: KG-1a.
The test system of the next test is PANC-1. Nature of the test: Cytotoxicity against human PANC1 cells after 48 hrs by sulforhodamine B assay. The class given is functional, cell-based. The note with it: PANC-1, 48 h.
Test [14] has as its target T2, Sphingosine kinase 2 (Homo sapiens). The test is described as follows: Inhibition of sphingosine kinase 2. In short, it runs like this:
as §1

The structures appear in SMILES notation. pIC50, pKi: −log10 of the molar value. Activity calls are given as the source filed them. The rule behind the calls is not given here.

T1 sequence (Q9NYA1 whole entry): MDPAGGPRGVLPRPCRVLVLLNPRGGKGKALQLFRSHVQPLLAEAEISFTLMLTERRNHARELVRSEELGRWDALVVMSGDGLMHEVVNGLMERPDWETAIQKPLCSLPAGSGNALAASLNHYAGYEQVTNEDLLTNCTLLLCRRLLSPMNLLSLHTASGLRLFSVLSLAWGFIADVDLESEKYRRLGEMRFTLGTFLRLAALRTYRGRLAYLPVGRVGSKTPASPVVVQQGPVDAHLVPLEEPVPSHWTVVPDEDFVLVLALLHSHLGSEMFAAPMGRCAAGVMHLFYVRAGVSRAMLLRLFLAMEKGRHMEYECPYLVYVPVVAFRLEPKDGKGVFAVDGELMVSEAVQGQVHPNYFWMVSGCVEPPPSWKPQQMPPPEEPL

`COc1ccc(-c2cc(C(=O)N/N=C(\C)c3ccc(OC)c(OC)c3)[nH]n2)cc1`: the pKi on Sphingosine kinase 1 [1] was 5.88. Besides, the pIC50 is 5.89 in the test on MCF7 [2]; 6.52 with NCI-H460; 6.70 with BXPC-3; 6.52 in the test with NCI-H226; 6.70 in the test on HL-60 [6]; 5.74 in the test with MCF7 [7]. Besides, the pIC50 in test [8] was 6.70; in the test on SH-SY5Y, 6.52; in the test with MIA PaCa-2 it was 7.00; in test [9] it was 5.82; in the test on U-251, 6.30; in test [10], 6.22. The pIC50 in the test on HL-60 [12] is 6.70; in test [13], 6.30; with PANC-1 it was 7.00. Further, the inhibition at Sphingosine kinase 1 [3] was found to be 59.6%. Also, the inhibition result on Sphingosine kinase 1 [4] and at Sphingosine kinase 1 [11] was “Active” each time. Also, the inhibition result in test [5] is “inactive”. In the test with A549, the cytotoxicity ratio is 1.37.

Turning to `O=C(N/N=C/c1c(O)ccc2ccccc12)c1cc(-c2ccc3ccccc3c2)n[nH]1`, the inhibition entry in test [14] was “Dose-dependent effect”. Further, the pKi at Sphingosine kinase 1 [1] was 5.97. The inhibition entry on Sphingosine kinase 1 [11] was “Active”.

`CCN(CC)c1ccc(/C=N/NC(=O)c2cc(-c3ccc(OC)cc3)n[nH]2)cc1`: the inhibition on Sphingosine kinase 1 [3] came out at 38%.

For the compound `COc1ccc(-c2cc(C(=O)N/N=C/c3ccc(C(C)C)cc3)[nH]n2)cc1`, the inhibition at Sphingosine kinase 1 [3] came to 15.3%.

For `COc1ccc(-c2cc(C(=O)N/N=C(\C)c3ccc(Cl)cc3)[nH]n2)cc1`, at Sphingosine kinase 1 [3], the inhibition amounted to 46.8%.

`COc1ccc(-c2cc(C(=O)N/N=C/c3ccc(O)cc3O)[nH]n2)cc1`: at Sphingosine kinase 1 [3], the inhibition turned out to be 30.8%.

As to `COc1ccc(-c2cc(C(=O)N/N=C/c3ccccc3O)[nH]n2)cc1`, on Sphingosine kinase 1 [3], the inhibition worked out at 33.5%.

Take `COc1ccc(-c2cc(C(=O)N/N=C/c3ccc(OC)c(OC)c3)[nH]n2)cc1`: at Sphingosine kinase 1 [3], the inhibition came to 44.5%.

Take `O=C(N/N=C/c1ccccc1O)c1cc(-c2ccc3ccccc3c2)n[nH]1`: the inhibition on Sphingosine kinase 1 [3] was found to be 59.3%.

Take `COc1ccc(-c2cc(C(=O)N/N=C/c3cc(O)cc(O)c3)[nH]n2)cc1`: at Sphingosine kinase 1 [3], the inhibition was 12.5%.

Turning to `O=C(N/N=C/c1cccc(O)c1)c1cc(-c2ccc3ccccc3c2)n[nH]1`, on Sphingosine kinase 1 [3], the inhibition was 25.1%.

In the case of `COc1ccc(/C(C)=N/NC(=O)c2cc(-c3ccc(C)cc3)n[nH]2)cc1OC`, the inhibition on Sphingosine kinase 1 [3] was determined as 21.8%.

Take `O=C(N/N=C/c1ccc(O)cc1)c1cc(-c2ccc3ccccc3c2)n[nH]1`: the inhibition at Sphingosine kinase 1 [3] worked out at 28%.

As to `COc1ccc(-c2cc(C(=O)N/N=C/c3ccc(O)cc3)[nH]n2)cc1`, the inhibition at Sphingosine kinase 1 [3] was found to be 14.3%.

Consider `COc1ccc(-c2cc(C(=O)N/N=C/c3ccc4ccccc4c3)[nH]n2)cc1`, for which the inhibition at Sphingosine kinase 1 [3] came out at 52.5%.

As to `COc1ccc(-c2cc(C(=O)N/N=C/c3ccc(F)cc3)[nH]n2)cc1`, at Sphingosine kinase 1 [3], the inhibition amounted to 27.4%.

Regarding `COc1ccc(-c2cc(C(=O)N/N=C/c3cccc(O)c3)[nH]n2)cc1`, the inhibition on Sphingosine kinase 1 [3] amounted to 15.5%.

Consider `O=C(N/N=C/c1ccccc1O)c1cc(-c2ccccc2)n[nH]1`, for which, at Sphingosine kinase 1 [3], the inhibition came to 11.9%.

On to `Cc1ccc(-c2cc(C(=O)N/N=C/c3ccccc3O)[nH]n2)cc1`, for which the inhibition at Sphingosine kinase 1 [3] stood at 9.8%.

`O=C(N/N=C/c1ccc(O)cc1O)c1cc(-c2ccc3ccccc3c2)n[nH]1`: the inhibition at Sphingosine kinase 1 [3] turned out to be 39.5%.
